Data reported in ChEMBL document CHEMBL3351861, “New synthetic sulfone derivatives inhibit growth, adhesion and the leucine arylamidase APE2 gene expression of Candida albicans in vitro” (2015).

Legend:
Type in all cases: functional
Conditions in all cases: read-out: GI
[1] = system: Candida albicans; assay: Antifungal activity against Candida albicans 90028 assessed as growth inhibition at 1 ug/ml by CLSI M27-A3 method
How it was run: (§1)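 CLSI M27-A3 broth microdilution in RPMI, read after 48 h. Strains pre-grown 18 h in YEPD at 30°C. Final inoculum 0.5×10^2–2.5×10^3 cells/ml. Two-fold dilutions in RPMI came from a 1600 µg/ml stock in water with 9% DMSO; final DMSO was 0.09%. OD405 read, % inhibition = 100 − (CTW−SCW)/(GCW−SCW). Triplicate on three occasions, mean±SD.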

[2] = system: Candida albicans; assay: Antifungal activity against Candida albicans CAI4 expressing delta-cph1 gene assessed as growth inhibition at 1 ug/ml by CLSI M27-A3 method; how it was run: as §1
[3] = system: Candida albicans; assay: Antifungal activity against Candida albicans CAI4 expressing delta-cph1 (CPH1) gene assessed as growth inhibition at 1 ug/ml by CLSI M27-A3 method; how it was run: as §1
[4] = system: Candida albicans; assay: Antifungal activity against Candida albicans CAI4 expressing delta-efg1 gene assessed as growth inhibition at 1 ug/ml by CLSI M27-A3 method
How it was run: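 CLSI M27-A3 broth microdilution in RPMI. Final inoculum 0.5×10^2 to 2.5×10^3 cells/ml. Seven two-fold concentrations from 0.25 to 16 µg/ml, with DMSO held at 0.09% (v/v) in all wells. Compound-free growth controls and sterility controls are run for each strain. […] Triplicate on three occasions.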

[5] = system: Candida albicans; assay: Antifungal activity against Candida albicans CAI4 expressing delta-efg1 (EFG1) gene assessed as growth inhibition at 1 ug/ml by CLSI M27-A3 method; how it was run: as §1
[6] = system: Candida albicans; assay: Antifungal activity against Candida albicans CAI4 expressing delta-cph1/delta-efg1 gene assessed as growth inhibition at 1 ug/ml by CLSI M27-A3 method; how it was run: as §1
[7] = system: Candida albicans; assay: Antifungal activity against Candida albicans CAI4 expressing delta-cph1/delta-efg1 (EFG1) gene assessed as growth inhibition at 1 ug/ml by CLSI M27-A3 method; how it was run: as §1

Measured: inhibition of growth at 1 µg/mL

C[C@@H]1[C@H](O)[C@@H](C)/C=C/C=C/C=C/C=C/C=C/C=C/C=C/[C@H](O[C@@H]2O[C@H](C)[C@@H](O)[C@H](N)[C@@H]2O)C[C@@H]2O[C@](O)(C[C@@H](O)C[C@@H](O)[C@H](O)CC[C@@H](O)C[C@@H](O)CC(=O)O[C@H]1C)C[C@H](O)[C@H]2C(=O)O [AMPHOTERICIN B]
100%: all assays above
